Experiments:
[1] = test system: HCT-116^G13D-CSCs derived colonospheres; assay: 3D colonospheres chemotherapy treatment; format: cell-based, Human; details: 5-FU 14.7 μM, even with prolonged exposure
How it was run: (§1)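 Colonospheres grown from single-cell suspensions at low density in serum-free DMEM/F12 with FGF (10 ng/mL), EGF (20 ng/mL) and B27. Medium was refreshed every 3–4 days, and spheres were passaged by syringe dissociation. After ten days of growth, parental- or CSC-derived colonospheres were exposed to 5-FU (14.7/78 μM) and/or test compound (1.7/2.2 μM). Response was judged by metabolically active cells and sphere dissociation, with phase-contrast imaging.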

[2] = test system: advanced CRC; details: background statement, ref not given; cited from earlier work
[3] = test system: HCT-116^G13D; assay: SRB assay; format: cell-based; details: Homo sapiens, 48 h
How it was run: (§2)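 Sulforhodamine B assay. Cells were plated at 5000–10,000/well according to doubling time, then after 24 h exposed to a 7-point, 2-fold dilution series for 48 h at 37 °C, with paclitaxel as positive control. Cells were TCA-fixed 1 h at 4 °C and stained with 0.4% SRB, with unbound dye removed by 1% acetic acid. Bound dye was dissolved in 10 mM Tris pH 10.4 and read at 540 nm. IC50 was obtained by curve fitting; quadruplicates.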

[4] = test system: ABCB1; assay: qRT-PCR after chemotherapy treatment; format: cell-based, Human; details: HCT-116^G13D- and SW-620^G12V–CSCs, 48 h; printed '∼4 and 2-fold' for 'ABCB1 and ABCC1'
[5] = format: in vivo, Balb/c mice
How it was run: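 Male or unspecified Balb/c mice (20–22 g), fasted overnight, four groups of five. Single oral doses were given in 0.5% DMSO/10% Solutol/water at 10 mL/kg: test compound 20 mg/kg and 5-FU 40 mg/kg, alone or combined. Retro-orbital blood was taken at 0–10 h into EDTA by sparse sampling, two samples per group. Plasma (50 μL) was protein-precipitated with methanol, centrifuged, and the organic layer analysed.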

[6] = test system: SW-620^G12V; assay: SRB assay; format: cell-based; details: Homo sapiens, 48 h
How it was run: as §2

[7] = test system: SW-620^G12V-CSC derived colonospheres; assay: 3D colonospheres chemotherapy treatment; format: cell-based, Human; details: 5-FU 78 μM, even with prolonged exposure
How it was run: as §1

[8] = test system: ALDH1A1, ALDH1A3 and ALDH3A1; assay: qRT-PCR after chemotherapy treatment; format: cell-based, Human; details: HCT-116^G13D and SW-620^G12V, 48 h
How it was run: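 Parental monolayers and 10-day colonospheres were treated 48 h with 5-FU (14.7/78 μM), test compound (1.7/2.2 μM) or both, with 0.2% DMSO (final) as control. RNA was extracted with Tri-reagent and DNase-treated, then reverse-transcribed. SYBR green qPCR ran 95 °C 2 min, then 40 cycles of 95 °C 5 s/60 °C 5 s, with a final 72 °C 5 min. Expression was normalised to GAPDH.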

[9] = test system: HCT-116^G13D parental derived colonospheres; assay: 3D colonospheres chemotherapy treatment; format: cell-based, Human; details: 5-FU 14.7 μM, PMBA 1.7 μM, after ten days of growth
How it was run: as §1

[10] = test system: ABCC1; assay: qRT-PCR after chemotherapy treatment; format: cell-based, Human; details: HCT-116^G13D- and SW-620^G12V–CSCs, 48 h; printed '∼4 and 2-fold' for 'ABCB1 and ABCC1'
[11] = Balb/c, mouse, plasma, po, 40 mg

IC50 [3]: 14.8 µM | Vd ([5]; 5-FU alone, oral 40 mg): 56.32 L/kg | AUC(0-inf) [5, 11]: 1140 ng·h/mL | AUC(0-t) [5, 11]: 1110 ng·h/mL | Cmax [5, 11]: 2450 ng/mL | half-life [5, 11]: 1.1 h | IC50 [6]: 78.3 µM
Structure (SMILES): O=c1[nH]cc(F)c(=O)[nH]1 [5-FU, 5-Fluorouracil]
response of colonospheres to treatment [1]: resistant | curative accountability [2]: 10–15% | ABCB1 expression, fold down regulated [4]: did not alter the expression | response of colonospheres to treatment [7]: resistant | ALDH1A1, ALDH1A3 and ALDH3A1 expression [8]: did not alter the expression | response of colonospheres to treatment [9]: sensitive | ABCC1 expression, fold down regulated [10]: did not alter the expression

Source: article PMC9014391 (Heliyon, 2022)
